Assay results as given in ChEMBL document CHEMBL4196017, “Design, synthesis and identification of silicon-containing HCV NS5A inhibitors with pan-genotype activity” (Eur J Med Chem, 2018).

What was measured:
[1] = Metabolic stability in mouse liver microsomes assessed as parent compound remaining at 0.2 uM preincubated for 5 mins followed by NADPH addition measured up to 60 mins by UPLC-MS/MS analysis; type: ADME, microsome; conditions: read-out: Stability
Summary of the method: (§1)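 Pooled mouse, rat or human liver microsomes 0.2 mg/mL with 1 mM NADPH, 5 mM MgCl2, 100 mM potassium phosphate pH 7.4 and 0.2 µM compound; 5-min preincubation at 37 °C, NADPH start, sampled at 5, 15, 30, 60 min; ice-cold acetonitrile stop; UPLC-MS/MS; percent parent remaining at 60 min.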

[2] = biological target: T1, Nonstructural protein 5A (Hepatitis C virus) (UniProt Q5L478); assay: Potency index, ratio of ombitasvir IC50 to compound IC50 for inhibition of NS5A in HCV genotype 6a infected in human HuH7 replicon cells expressing HCV genotype 1b chimeric replicon; type: cell-based; conditions: Hepatitis C virus subtype 6a
T1 sequence (whole entry): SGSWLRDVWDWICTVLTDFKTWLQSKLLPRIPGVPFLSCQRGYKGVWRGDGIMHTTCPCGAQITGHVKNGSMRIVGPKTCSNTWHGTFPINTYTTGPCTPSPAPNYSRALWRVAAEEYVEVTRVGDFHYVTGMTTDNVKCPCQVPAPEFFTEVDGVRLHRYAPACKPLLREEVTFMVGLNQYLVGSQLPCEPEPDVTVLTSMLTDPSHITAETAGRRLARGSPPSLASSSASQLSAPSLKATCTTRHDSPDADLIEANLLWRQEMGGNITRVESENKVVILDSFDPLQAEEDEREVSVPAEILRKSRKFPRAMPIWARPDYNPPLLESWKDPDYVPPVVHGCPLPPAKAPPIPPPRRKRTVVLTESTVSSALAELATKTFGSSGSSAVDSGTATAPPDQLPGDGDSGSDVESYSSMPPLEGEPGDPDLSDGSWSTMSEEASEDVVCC

[3] = biological target: T1, Nonstructural protein 5A (Hepatitis C virus); assay: Potency index, ratio of ombitasvir IC50 to compound IC50 for inhibition of NS5A in HCV genotype 3a infected in human HuH7 replicon cells expressing HCV genotype 1b chimeric replicon; type: cell-based; conditions: Hepatitis C virus subtype 3a
[4] = Metabolic stability in rat liver microsomes assessed as parent compound remaining at 0.2 uM preincubated for 5 mins followed by NADPH addition measured up to 60 mins by UPLC-MS/MS analysis; type: ADME, microsome; conditions: read-out: Stability; summary of the method: as §1
[5] = AUC (0 to t) in mouse at 10 mg/kg, ig administered as single dose by UPLC-MS/MS analysis; type: ADME, organism-based; conditions: in vivo, po
Summary of the method: (§2)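 Adult male mice (12 h light-dark, 22 °C, 55% humidity) fasted 12 h with free water, then given a single 10 mg/kg intragastric dose; plasma concentrations by UPLC-MS/MS; PK parameters calculated by software.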

[6] = Tmax in mouse at 10 mg/kg, ig administered as single dose by UPLC-MS/MS analysis; type: ADME, organism-based; conditions: in vivo, po; summary of the method: as §2
[7] = Cmax in mouse at 10 mg/kg, ig administered as single dose by UPLC-MS/MS analysis; type: ADME, organism-based; parameters: dose 10 mg/kg, route intragastric; conditions: in vivo, po; summary of the method: as §2
[8] = Half life in mouse at 10 mg/kg, ig administered as single dose by UPLC-MS/MS analysis; type: ADME, organism-based; conditions: in vivo, po; summary of the method: as §2
[9] = Metabolic stability in human liver microsomes assessed as parent compound remaining at 0.2 uM preincubated for 5 mins followed by NADPH addition measured up to 60 mins by UPLC-MS/MS analysis; type: ADME, microsome; conditions: read-out: Stability; summary of the method: as §1

COC(=O)N[C@H](C(=O)N1CCC[C@H]1C(=O)Nc1ccc([C@@H]2CC[C@@H](c3ccc(NC(=O)[C@@H]4CCCN4C(=O)[C@@H](NC(=O)OC)C(C)C)cc3)N2c2ccc([Si](C)(C)C(C)(C)C)cc2)cc1)C(C)C
remaining at 1 h, 0.2 µM [1]: 92.1% | Ratio IC50 [2]: 3.7 | Ratio IC50 [3]: 7.2 | remaining at 1 h, 0.2 µM [4]: 87% | AUC(0-t) [5]: 3520 ng·h/mL | Tmax [6]: 3 h | Cmax [7]: 211 ng/mL | half-life [8]: 34.7 h | remaining at 1 h, 0.2 µM [9]: 84.3%

COC(=O)N[C@H](C(=O)N1CCC[C@H]1C(=O)Nc1ccc([C@@H]2CC[C@@H](c3ccc(NC(=O)[C@@H]4CCCN4C(=O)[C@@H](NC(=O)OC)C(C)C)cc3)N2c2ccc([Si](C)(C)C)cc2)cc1)C(C)C
remaining at 1 h, 0.2 µM [1]: 93.3% | Ratio IC50 [2]: 2.4 | Ratio IC50 [3]: 2.3 | remaining at 1 h, 0.2 µM [4]: 101% | AUC(0-t) [5]: 2910 ng·h/mL | Tmax [6]: 3 h | Cmax [7]: 262 ng/mL | half-life [8]: 8.8 h | remaining at 1 h, 0.2 µM [9]: 99.2%
